Consider 13 compounds from ChEMBL document CHEMBL3244319, “Angiotensin II analogues. 14. Roles of the imidazole nitrogens of position-6 histidine in pressor activity” (1979).

Starred links: 1 amine or outer side, 2 acyl side, 3 side chain; linkers in the order of their positions; H or OH if unused. Non-standard residues stand in square brackets, D forms with d. Residues, ends and D or L forms follow the SMILES beside them. X4 = O=C([C@H](Cc1cc[nH]n1)N[*:1])[*:2]; 2Thi = N[C@@H](Cc1cccs1)C(=O)O; Orn = NCCC[C@H](N)C(=O)O

The assay is filed under the species Rattus norvegicus. Briefly: Pressor activity in rat relative to angiotensin-2. It counts as functional. In a few lines: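 Male rats, anesthetized with pentobarbital, nephrectomized and treated with pentolinium; blood pressure rise recorded after dosing. Peptides dissolved in normal saline with 0.1% polyvinylpyrrolidone, held in siliconized glass containers. Activity expressed relative to [Asn1,Val5]angiotensin II set at 100.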
With `CC[C@H](C)[C@H](NC(=O)[C@H](Cc1ccc(O)cc1)NC(=O)[C@@H](NC(=O)[C@H](CCCN=C(N)N)NC(=O)[C@@H](N)CC(=O)O)C(C)C)C(=O)N[C@@H](Cc1c[nH]cn1)C(=O)N1CCC[C@H]1C(=O)N[C@@H](Cc1ccccc1)C(=O)O`, the Activity worked out at 4%.
The compound `CC[C@H](C)[C@H](NC(=O)[C@H](Cc1ccc(O)cc1)NC(=O)[C@@H](NC(=O)[C@H](CCCN=C(N)N)NC(=O)[C@@H](N)CC(=O)O)C(C)C)C(=O)N[C@@H](Cc1cncn1C)C(=O)N1CCC[C@H]1C(=O)N[C@@H](Cc1ccccc1)C(=O)O` returned an Activity of 0.05%.
Regarding `CC[C@H](C)[C@H](NC(=O)[C@H](Cc1ccc(O)cc1)NC(=O)[C@@H](NC(=O)[C@H](CCCN=C(N)N)NC(=O)[C@@H](N)CC(=O)O)C(C)C)C(=O)N[C@@H](Cc1cn(C)cn1)C(=O)N1CCC[C@H]1C(=O)N[C@@H](Cc1ccccc1)C(=O)O`, the Activity was determined as 5%.
The value for `CC[C@H](C)[C@H](NC(=O)[C@H](Cc1ccc(O)cc1)NC(=O)[C@@H](NC(=O)[C@H](CCCNC(=N)N)NC(=O)[C@@H](N)CC(=O)O)C(C)C)C(=O)N[C@@H](Cc1cccs1)C(=O)N1CCC[C@H]1C(=O)N[C@@H](Cc1ccccc1)C(=O)O` (H-DRVYI[2Thi]PF-OH) was 10%; that for `CC[C@H](C)[C@H](NC(=O)[C@H](Cc1ccc(O)cc1)NC(=O)[C@@H](NC(=O)[C@H](CCCNC(=N)N)NC(=O)[C@@H](N)CC(=O)O)C(C)C)C(=O)N[C@@H](CCCN)C(=O)N1CCC[C@H]1C(=O)N[C@@H](Cc1ccccc1)C(=O)O` (H-DRVYI[Orn]PF-OH) was 0.03%; that for `CC[C@H](C)[C@H](NC(=O)[C@H](Cc1ccc(O)cc1)NC(=O)[C@@H](NC(=O)[C@H](CCCNC(=N)N)NC(=O)[C@@H](N)CC(=O)O)C(C)C)C(=O)N[C@@H](Cc1cc[nH]n1)C(=O)N1CCC[C@H]1C(=O)N[C@@H](Cc1ccccc1)C(=O)O` (H-DRVYI[X4]PF-OH) was 57%.
For the compound H-DRVYIAPF-OH, the Activity is 0.8%.
The compound H-DRVYIEPF-OH registered an Activity of 0%.
The compound H-DRVYIFPF-OH came in with an Activity of 3%.
As to H-DRVYIKPF-OH, the Activity is 0.1%.
H-DRVYILPF-OH displayed an Activity of 0.02%.
Take H-DRVYIMPF-OH: the Activity was determined as 0.2%.
H-DRVYIRPF-OH yielded an Activity of 0.01%.
